ChEMBL document CHEMBL1131456, “Synthesis, pharmacological characterization, and quantitative structure-activity relationship analyses of 3,7,9,9-tetraalkylbispidines: derivatives with specific bradycardic activity” (J Med Chem, 1998)

Assays:
Rattus norvegicus [1] = assay: In vivo activity in anesthetized rat was measured as the diastolic arterial pressure which provides information on the peripheral resistance of the cardiovascular system and selectivity regarding bradycardia; format: functional, Artery
Summary of the method: (§1)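 Male Wistar rats (280–360 g) under urethane (1.25 g/kg ip), intubated and breathing spontaneously. Femoral arterial pressure was recorded with needle-electrode ECG, analysed every 30 s. Compound was given by continuous femoral-vein infusion at 0.1 mL/min, with concentration raised tenfold every 10 min (3 doses). ED75/ED125 is the dose giving a 25% decrease/increase from the predrug value, reported as the geometric mean of individual EDs.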

Rattus norvegicus [2] = species on record: Rattus norvegicus; assay: Selectivity quotient (R&T125/HR75)
Rattus norvegicus [3] = species on record: Rattus norvegicus; assay: Total score (SS)
Cavia porcellus [4] = species on record: Cavia porcellus; assay: Selectivity quotient (F75/SR75); format: functional
Summary of the method: (§2)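 Atrial selectivity quotients were calculated from the guinea pig atrial EC values as F75/SR75 and FRP125/SR75.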

Cavia porcellus [5] = species on record: Cavia porcellus; assay: Selectivity quotient (FRP125/SR75); format: functional; summary of the method: as §2
Rattus norvegicus [6] = assay: In vivo activity in anesthetized rat was measured as heart rate which provides information on in vivo bradycardic activity; format: functional; summary of the method: as §1
Rattus norvegicus [7] = species on record: Rattus norvegicus; assay: Score value indicates desire effect on heart rate; format: functional
Rattus norvegicus [8] = species on record: Rattus norvegicus; assay: Score value indicates selectivity against the undesired effect on diastolic blood pressure; format: functional, Artery
Rattus norvegicus [9] = assay: In vivo activity in anesthetized rat was measured as the R alpha T-interval of the rat ECG which reflects the time from ventricular excitation to recovery; format: functional, Cardiac ventricle; summary of the method: as §1
[10] = Partition coefficient (logP); format: physicochemical; conditions: octanol/water
Summary of the method: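 Lipophilicity was measured by reversed-phase HPLC. Mobile phase was methanol/0.005 M phosphate buffer pH 4 (60/40) with 0.1% SDS and 0.1 M NaClO4, at 23.0 ± 0.5 °C, with UV detection at 205 nm.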

Cavia porcellus [11] = species on record: Cavia porcellus; assay: In vitro activity in guinea pig atria was measured as rate of spontaneously beating right atrium (SR) which reflects the activity of the sinus node; format: functional; conditions: Cardiac atrium
Summary of the method: (§3)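 Isolated guinea pig atria in oxygenated buffer at 35 °C. Right atria beat spontaneously; left atria were paced at 2 Hz with 1 ms rectangular pulses and isometric contractions were recorded. Cumulative concentration–response curves were run with up to five concentrations. EC75/EC125 is the concentration giving a 25% decrease/increase from the predrug value, reported as the geometric mean of individual ECs.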

Cavia porcellus [12] = species on record: Cavia porcellus; assay: In vitro activity in guinea pig atria as the functional refractory period (FRP), which is the shortest interval between a double stimulus causing a double contraction.; summary of the method: as §3
Rattus norvegicus [13] = species on record: Rattus norvegicus; assay: Selectivity quotient (DAP125/HR75)
Cavia porcellus [14] = species on record: Cavia porcellus; assay: Score value indicates decrease of the sinus rate; format: functional
Rattus norvegicus [15] = species on record: Rattus norvegicus; assay: Score point for the selectivity versus additional effect R&T interval.; format: functional
Cavia porcellus [16] = species on record: Cavia porcellus; assay: In vitro activity in guinea pig atria was measured as the peak force of contraction (F) of a stimulated left atrium; format: functional; conditions: Cardiac atrium; summary of the method: as §3
Cavia porcellus [17] = species on record: Cavia porcellus; assay: Score value indicates selectivity versus the decrease in force of contraction; format: functional
Cavia porcellus [18] = species on record: Cavia porcellus; assay: Sum of the scores of decrease of the sinus rate and selectivity versus the decrease in force of contraction; format: functional
Cavia porcellus [19] = species on record: Cavia porcellus; assay: Score point for the selectivity versus additional effect FRP.; format: functional

## CCCC1(CCC)C2CN(C(C)C)CC1CN(C(C)C)C2
Rattus norvegicus [1]
  ED125: 11 µM/kg
Rattus norvegicus [2]
  Selectivity quotient: 0.28
Rattus norvegicus [3]
  total score (SS): 2
Cavia porcellus [4]
  Selectivity quotient: 18.2
Cavia porcellus [5]
  Selectivity quotient: 0.37
Rattus norvegicus [6]
  ED75: 6.4 µM/kg
Rattus norvegicus [7]
  Score: 5
Rattus norvegicus [8]
  Score: -3
Rattus norvegicus [9]
  ED125: 1.8 µM/kg
[10]; read-out: logP
  logP: 4.51
Cavia porcellus [11]
  EC75: 2.18 µM
Cavia porcellus [12]
  EC125: 0.8 µM
Rattus norvegicus [13]
  Selectivity quotient: 1.72
Cavia porcellus [14]
  Score: 5
Rattus norvegicus [15]
  Score: 4
Cavia porcellus [16]
  EC75: 39.6 µM
Cavia porcellus [17]
  Score: -1
Cavia porcellus [18]
  Score: 4
Cavia porcellus [19]
  Score: 4

## CCCC1(C)C2CN(C(C)C)CC1CN(C(C)C)C2 (centres undefined)
Rattus norvegicus [1]
  ED125: >36 µM/kg
Rattus norvegicus [2]
  Selectivity quotient: 0.12
Rattus norvegicus [3]
  total score (SS): 5
Cavia porcellus [4]
  Selectivity quotient: 106
Cavia porcellus [5]
  Selectivity quotient: 1.32
Rattus norvegicus [6]
  ED75: 4.5 µM/kg
Rattus norvegicus [7]
  Score: 6
Rattus norvegicus [8]
  Score: -1
Rattus norvegicus [9]
  ED125: 0.53 µM/kg
[10]; read-out: logP
  logP: 3.53
Cavia porcellus [11]
  EC75: 1.99 µM
Cavia porcellus [12]
  EC125: 2.63 µM
Rattus norvegicus [13]
  Selectivity quotient: >8
Cavia porcellus [14]
  Score: 5
Rattus norvegicus [15]
  Score: 5
Cavia porcellus [16]
  EC75: 211 µM
Cavia porcellus [17]
  Score: 0
Cavia porcellus [18]
  Score: 5
Cavia porcellus [19]
  Score: 3

## CCCCCCN1CC2CN(C)CC(C1)C2(CC)CC
Rattus norvegicus [1]
  ED125: >106 µM/kg
Rattus norvegicus [2]
  Selectivity quotient: 0.12
Rattus norvegicus [3]
  total score (SS): 2
Rattus norvegicus [6]
  ED75: 25 µM/kg
Rattus norvegicus [7]
  Score: 3
Rattus norvegicus [8]
  Score: -1
Rattus norvegicus [9]
  ED125: 3 µM/kg
[10]; read-out: logP
  logP: 4.88
Cavia porcellus [12]
  EC125: 0.84 µM
Rattus norvegicus [13]
  Selectivity quotient: >4
Rattus norvegicus [15]
  Score: 5
Cavia porcellus [16]
  EC75: 17.5 µM

## C=CCCN1CC2CN(CCC=C)CC(C1)C2(C)C
Rattus norvegicus [1]
  ED125: >46 µM/kg
Rattus norvegicus [2]
  Selectivity quotient: 0.13
Rattus norvegicus [3]
  total score (SS): 4
Cavia porcellus [4]
  Selectivity quotient: >177
Cavia porcellus [5]
  Selectivity quotient: 1.54
Rattus norvegicus [6]
  ED75: 7.1 µM/kg
Rattus norvegicus [7]
  Score: 5
Rattus norvegicus [8]
  Score: -1
Rattus norvegicus [9]
  ED125: 0.94 µM/kg
[10]; read-out: logP
  logP: 3.13
Cavia porcellus [11]
  EC75: 1.21 µM
Cavia porcellus [12]
  EC125: 1.87 µM
Rattus norvegicus [13]
  Selectivity quotient: >6
Cavia porcellus [14]
  Score: 5
Rattus norvegicus [15]
  Score: 5
Cavia porcellus [16]
  EC75: > 215 µM
Cavia porcellus [17]
  Score: 0
Cavia porcellus [18]
  Score: 5
Cavia porcellus [19]
  Score: 3

## CCCCCCN1CC2CN(CCCCCC)CC(C1)C21CCCC1
Rattus norvegicus [1]
  ED125: 2.8 µM/kg
Rattus norvegicus [2]
  Selectivity quotient: 0.4
Rattus norvegicus [3]
  total score (SS): -1
Cavia porcellus [4]
  Selectivity quotient: 3.53
Cavia porcellus [5]
  Selectivity quotient: 0.51
Rattus norvegicus [6]
  ED75: 14 µM/kg
Rattus norvegicus [7]
  Score: 3
Rattus norvegicus [8]
  Score: -4
Rattus norvegicus [9]
  ED125: 5.6 µM/kg
[10]; read-out: logP
  logP: 5.47
Cavia porcellus [12]
  EC125: 0.44 µM
Rattus norvegicus [13]
  Selectivity quotient: 0.2
Cavia porcellus [14]
  Score: 6
Rattus norvegicus [15]
  Score: 4
Cavia porcellus [16]
  EC75: 3.07 µM
Cavia porcellus [17]
  Score: -3
Cavia porcellus [18]
  Score: 3
Cavia porcellus [19]
  Score: 3

## CCCCC1(CCCC)C2CN(CC3CCCCC3)CC1CN(C(C)C)C2
Rattus norvegicus [1]
  ED125: >66 µM/kg
Rattus norvegicus [2]
  Selectivity quotient: 0.12
Rattus norvegicus [3]
  total score (SS): 3
Cavia porcellus [4]
  Selectivity quotient: 1.92
Cavia porcellus [5]
  Selectivity quotient: 0.76
Rattus norvegicus [6]
  ED75: 9.3 µM/kg
Rattus norvegicus [7]
  Score: 4
Rattus norvegicus [8]
  Score: -1
Rattus norvegicus [9]
  ED125: 1.1 µM/kg
[10]; read-out: logP
  logP: 7.61
Cavia porcellus [11]
  EC75: 1.9 µM
Cavia porcellus [12]
  EC125: 1.45 µM
Rattus norvegicus [13]
  Selectivity quotient: >7
Cavia porcellus [14]
  Score: 5
Rattus norvegicus [15]
  Score: 5
Cavia porcellus [16]
  EC75: 3.65 µM
Cavia porcellus [17]
  Score: -5
Cavia porcellus [18]
  Score: 0
Cavia porcellus [19]
  Score: 3

## CCCCN1CC2CN(CCCC)CC(C1)C2(CCCC)CCCC
Rattus norvegicus [1]
  ED125: 5.1 µM/kg
Rattus norvegicus [2]
  Selectivity quotient: 0.37
Rattus norvegicus [3]
  total score (SS): 1
Cavia porcellus [4]
  Selectivity quotient: 1.12
Cavia porcellus [5]
  Selectivity quotient: 0.53
Rattus norvegicus [6]
  ED75: 8.7 µM/kg
Rattus norvegicus [7]
  Score: 4
Rattus norvegicus [8]
  Score: -3
Rattus norvegicus [9]
  ED125: 3.2 µM/kg
[10]; read-out: logP
  logP: 7.03
Cavia porcellus [11]
  EC75: 1.91 µM
Cavia porcellus [12]
  EC125: 1.01 µM
Rattus norvegicus [13]
  Selectivity quotient: 0.58
Cavia porcellus [14]
  Score: 5
Rattus norvegicus [15]
  Score: 4
Cavia porcellus [16]
  EC75: 2.14 µM
Cavia porcellus [17]
  Score: -5
Cavia porcellus [18]
  Score: 0
Cavia porcellus [19]
  Score: 3

## C=CCCN1CC2CN(CCC=C)CC(C1)C21CCCCC1
Rattus norvegicus [1]
  ED125: 1.5 µM/kg
Rattus norvegicus [2]
  Selectivity quotient: 0.12
Rattus norvegicus [3]
  total score (SS): 2
Cavia porcellus [4]
  Selectivity quotient: 167
Cavia porcellus [5]
  Selectivity quotient: 2.85
Rattus norvegicus [6]
  ED75: 4.9 µM/kg
Rattus norvegicus [7]
  Score: 6
Rattus norvegicus [8]
  Score: -4
Rattus norvegicus [9]
  ED125: 0.58 µM/kg
[10]; read-out: logP
  logP: 4.49
Cavia porcellus [11]
  EC75: 0.4 µM
Cavia porcellus [12]
  EC125: 1.14 µM
Rattus norvegicus [13]
  Selectivity quotient: 0.31
Cavia porcellus [14]
  Score: 6
Rattus norvegicus [15]
  Score: 5
Cavia porcellus [16]
  EC75: 75.1 µM
Cavia porcellus [17]
  Score: 0
Cavia porcellus [18]
  Score: 6
Cavia porcellus [19]
  Score: 2

## C=CCCN1CC2CN(CC(C)C)CC(C1)C2(CCC)CCC
Rattus norvegicus [1]
  ED125: 2.4 µM/kg
Rattus norvegicus [2]
  Selectivity quotient: 0.09
Rattus norvegicus [3]
  total score (SS): 3
Cavia porcellus [4]
  Selectivity quotient: 52.5
Cavia porcellus [5]
  Selectivity quotient: 1.66
Rattus norvegicus [6]
  ED75: 3.5 µM/kg
Rattus norvegicus [7]
  Score: 6
Rattus norvegicus [8]
  Score: -3
Rattus norvegicus [9]
  ED125: 0.32 µM/kg
[10]; read-out: logP
  logP: 5.32
Cavia porcellus [11]
  EC75: 0.44 µM
Cavia porcellus [12]
  EC125: 0.73 µM
Rattus norvegicus [13]
  Selectivity quotient: 0.68
Cavia porcellus [14]
  Score: 6
Rattus norvegicus [15]
  Score: 6
Cavia porcellus [16]
  EC75: 23.1 µM
Cavia porcellus [17]
  Score: 0
Cavia porcellus [18]
  Score: 6
Cavia porcellus [19]
  Score: 3

## CCCCCCCCCCN1CC2CN(CCCCCCCCCC)CC(C1)C2(C)C
[10]
  logP: 9.64
Cavia porcellus [12]
  EC125: 85 µM
Cavia porcellus [16]
  EC75: 105 µM

## C=CCN1CC2CN(CC=C)CC(C1)C2(C)C
Cavia porcellus [4]
  Selectivity quotient: >25
Cavia porcellus [5]
  Selectivity quotient: 0.5
[10]; read-out: logP
  logP: 2.7
Cavia porcellus [11]
  EC75: 8.55 µM
Cavia porcellus [12]
  EC125: 4.3 µM
Cavia porcellus [14]
  Score: 3
Cavia porcellus [16]
  EC75: > 215 µM
Cavia porcellus [17]
  Score: 0
Cavia porcellus [18]
  Score: 3
Cavia porcellus [19]
  Score: 4

## CN1CC2CN(C)CC(C1)C2(C)C
Cavia porcellus [4]
  Selectivity quotient: 1
Cavia porcellus [5]
  Selectivity quotient: 1
[10]; read-out: logP
  logP: 1.61
Cavia porcellus [12]
  EC125: 122 µM
Cavia porcellus [14]
  Score: 0
Cavia porcellus [17]
  Score: -5
Cavia porcellus [18]
  Score: -5
Cavia porcellus [19]
  Score: 3
